Assay results from ChEMBL document CHEMBL1133503 (J Med Chem, 2000).
pIC50: −log10 of the molar value.

How the values were obtained:
[1] = species on record: Rattus norvegicus; experiment: Bioreduction experiment was conducted by incubation of the sulfoxides with rat liver S-9 fractions in anaerobic conditions(N2, benzaldehyde); type: functional
Method in brief: (§1)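 Rat liver S-9 fraction incubated with sulfoxide at 37 °C for 30 min with shaking. Aerobic vials were left open to air. Anaerobic vials were purged with N2 for 10 min before the compound was injected. Cofactor was NADPH, benzaldehyde, 2-hydroxypyrimidine or acetaldehyde, or none. Controls were boiled S-9 and S-9 without cofactors. For menadione, S-9 was preincubated aerobically with 1 equiv for 30 min, then benzaldehyde was added. Sulfide or sulfone was measured by HPLC or TLC densitometry.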

[2] = Concentration required to reduce cell survival to 10% of controls using V-79 cells in the clonogenic assay, in aerobic conditions; type: functional; settings: Cricetulus griseus, V79
Method in brief: (§2)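 V-79 cells (500 000 per bottle) grown 20 h in MEM with 10% FBS. Hypoxic set gassed 2 h at 37 °C with humidified 95% N2/5% CO2. Drug in ethanol/water or DMF injected through septa. Exposure 3 h under air or hypoxia. Cells trypsinised, counted by trypan blue, 500 plated in triplicate for 6–8 days. Colonies stained with crystal violet, survival relative to solvent control.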

[3] = species on record: Rattus norvegicus; experiment: Bioreduction experiment was conducted by incubation of the sulfoxides with rat liver S-9 fractions in anaerobic conditions (N2); type: functional; method in brief: as §1
[4] = Hypoxic selectivity expressed as the ratio of IC50 values in air and nitrogen; type: functional
[5] = species on record: Rattus norvegicus; experiment: Bioreduction experiment was conducted by incubation of the sulfoxides with rat liver S-9 fractions in anaerobic conditions(N2, without cofactors); type: functional; method in brief: as §1
[6] = species on record: Rattus norvegicus; experiment: Reduction potential (SCE) determined by differential pulse polarography of the sulfoxides […]; type: functional
[7] = species on record: Rattus norvegicus; experiment: Bioreduction experiment was conducted by incubation of the sulfoxides with rat liver S-9 fractions in anaerobic conditions (N2 2-hydroxypyrimidine); type: functional; method in brief: as §1
[8] = Concentration required to reduce cell survival to 10% of controls using V-79 cells in the clonogenic assay, in anaerobic conditions (hypoxic conditions); type: functional; settings: Cricetulus griseus, V79; method in brief: as §2
[9] = Relative cytotoxicity is expressed as the ratio of the IC50 values of the corresponding sulfide to sulfoxide or to sulfone; type: functional, Cricetulus griseus
Method in brief: (§3)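 V-79 cells (about 7 × 10³ per 100 μL) preincubated 24 h, then exposed to drug for 3 h under oxic conditions. Washed 5× with HBSS and grown 48 h more. Fixed with TCA and stained with SRB. Bound dye dissolved in 10 mM Tris, spotted on TLC and read by video densitometry. IC50 is the mean of triplicates in one experiment. Ratio is IC50 of sulfide over sulfoxide or sulfone.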

[10] = Concentration of drug required to reduce V-79 cell survival to 50% of controls in a SRB assay; type: functional, cell-based; settings: Cricetulus griseus, V79; method in brief: as §3
[11] = species on record: Rattus norvegicus; experiment: Bioreduction experiment was conducted by incubation of the sulfoxides with rat liver S-9 fractions in anaerobic conditions (N2, without cofactors); type: functional; set-up: concentration or dose not given beside the values; method in brief: as §1
[12] = Hypoxia-selective cytotoxicity required to reduce cell survival to 10% of controls using V-79 cells in the clonogenic assay, with N2; type: functional; settings: Cricetulus griseus, V79; method in brief: as §2
[13] = species on record: Rattus norvegicus; experiment: Bioreduction experiment was conducted by incubation of the sulfoxides with rat liver S-9 fractions in aerobic conditions (air, benzaldehyde); type: functional; method in brief: as §1
[14] = Hypoxia-selective cytotoxicity required to reduce cell survival to 10% of controls using V-79 cells in the clonogenic assay, with air; type: functional; settings: Cricetulus griseus, V79; method in brief: as §2
[15] = species on record: Rattus norvegicus; experiment: Bioreduction experiment was conducted by incubation of the sulfoxides with rat liver S-9 fractions under anaerobic (N2) in the presence of acetaldehyde; type: functional
Method in brief: (§4)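 Rat liver S-9 incubated with sulfoxide for 30 min at 37 °C, in open vials (air) or in vials purged with N2 for 10 min before dosing. Cofactor was NADPH, NADH, benzaldehyde, 2-hydroxypyrimidine or acetaldehyde. Controls were boiled S-9 or no cofactor. Menadione arm: 30 min aerobic preincubation with 1 equiv, then benzaldehyde. Stopped with CH2Cl2. Sulfide quantified by TLC densitometry as % of sulfoxide. Three experiments, same S-9 batch.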

[16] = species on record: Rattus norvegicus; experiment: Bioreduction experiment was conducted by incubation of the sulfoxides with rat liver S-9 fractions in aerobic conditions (air, control); type: functional; method in brief: as §1
[17] = species on record: Rattus norvegicus; experiment: Bioreduction experiment was conducted by incubation of the sulfoxides with rat liver S-9 fractions in aerobic conditions (N2, 2-hydroxypyrimidine); type: functional; method in brief: as §1
[18] = species on record: Rattus norvegicus; experiment: Bioreduction experiment was conducted by incubation of the sulfoxides with rat liver S-9 fractions under anaerobic (N2) in the presence of 2-hydroxypyrimidine; type: functional; method in brief: as §4
[19] = species on record: Rattus norvegicus; experiment: Bioreduction experiment was conducted by incubation of the sulfoxides with rat liver S-9 fractions under anaerobic (N2) with conditions boiled S-9 fractions; type: functional; method in brief: as §4
[20] = species on record: Rattus norvegicus; experiment: Bioreduction experiment was conducted by incubation of the sulfoxides with rat liver S-9 fractions in aerobic conditions (N2, menadione); type: functional; method in brief: as §1
[21] = species on record: Rattus norvegicus; experiment: Bioreduction experiment was conducted by incubation of the sulfoxides with rat liver S-9 fractions under anaerobic (N2) in the presence of NADPH; type: functional; method in brief: as §4
[22] = species on record: Rattus norvegicus; experiment: Bioreduction experiment was conducted by incubation of the sulfoxides with rat liver S-9 fractions under aerobic(air) with conditions boiled S-9 fractions; type: functional; method in brief: as §4
[23] = species on record: Rattus norvegicus; experiment: Bioreduction experiment was conducted by incubation of the sulfoxides with rat liver S-9 fractions under anaerobic (N2) in the presence of menadione; type: functional; method in brief: as §4
[24] = species on record: Rattus norvegicus; experiment: Bioreduction experiment was conducted by incubation of the sulfoxides with rat liver S-9 fractions in aerobic conditions (air, without cofactors); type: functional; method in brief: as §1
[25] = species on record: Rattus norvegicus; experiment: Bioreduction experiment was conducted by incubation of the sulfoxides with rat liver S-9 fractions in anaerobic conditions (N2, benzaldehyde); type: functional; set-up: concentration or dose not given beside the values; method in brief: as §1
[26] = species on record: Rattus norvegicus; experiment: Bioreduction experiment was conducted by incubation of the sulfoxides with rat liver S-9 fractions in aerobic conditions (N2, NADPH); type: functional; method in brief: as §1
[27] = species on record: Rattus norvegicus; experiment: Bioreduction experiment was conducted by incubation of the sulfoxides with rat liver S-9 fractions in aerobic conditions (N2, acetaldehyde); type: functional; method in brief: as §1
[28] = species on record: Rattus norvegicus; experiment: Bioreduction experiment was conducted by incubation of the sulfoxides with rat liver S-9 fractions in aerobic conditions (air, NADPH); type: functional; method in brief: as §1
[29] = species on record: Rattus norvegicus; experiment: Bioreduction experiment was conducted by incubation of the sulfoxides with rat liver S-9 fractions under aerobic(air) in the presence of benzaldehyde; type: functional; method in brief: as §4
[30] = species on record: Rattus norvegicus; experiment: Bioreduction experiment was conducted by incubation of the sulfoxides with rat liver S-9 fractions under anaerobic (N2) in the presence of NADH; type: functional; method in brief: as §4
[31] = species on record: Rattus norvegicus; experiment: Bioreduction experiment was conducted by incubation of the sulfoxides with rat liver S-9 fractions under anaerobic (N2) without cofactors; type: functional; method in brief: as §4
[32] = species on record: Rattus norvegicus; experiment: Bioreduction experiment was conducted by incubation of the sulfoxides with rat liver S-9 fractions under aerobic(air) without cofactors; type: functional; method in brief: as §4
[33] = species on record: Rattus norvegicus; experiment: Bioreduction experiment was conducted by incubation of the sulfoxides with rat liver S-9 fractions in anaerobic conditions N2); type: functional; method in brief: as §1
[34] = species on record: Rattus norvegicus; experiment: Bioreduction experiment was conducted by incubation of the sulfoxides with rat liver S-9 fractions under aerobic(air) in the presence of NADPH; type: functional; method in brief: as §4
[35] = species on record: Rattus norvegicus; experiment: Bioreduction experiment was conducted by incubation of the sulfoxides with rat liver S-9 fractions under aerobic(air) in the presence of were NADH; type: functional; method in brief: as §4
[36] = species on record: Rattus norvegicus; experiment: Bioreduction experiment was conducted by incubation of the sulfoxides with rat liver S-9 fractions in aerobic conditions(air, benzaldehyde); type: functional; method in brief: as §1
[37] = species on record: Rattus norvegicus; experiment: Bioreduction experiment was conducted by incubation of the sulfoxides with rat liver S-9 fractions in aerobic conditions(air without cofactors); type: functional; method in brief: as §1
[38] = species on record: Rattus norvegicus; experiment: Bioreduction experiment was conducted by incubation of the sulfoxides with rat liver S-9 fractions in aerobic conditions(air, NADPH); type: functional; method in brief: as §1
[39] = species on record: Rattus norvegicus; experiment: Bioreduction experiment was conducted by incubation of the sulfoxides with rat liver S-9 fractions in anaerobic conditions(N2, menadione); type: functional; method in brief: as §1
[40] = species on record: Rattus norvegicus; experiment: Bioreduction experiment was conducted by incubation of the sulfoxides with rat liver S-9 fractions in aerobic conditions(air ); type: functional; method in brief: as §1

Compound [O-][s+]1c2ccccc2c2cc(N(CCCl)CCCl)ccc21 (configuration not stated) has a Bioreduction [1] of 1.68%, an IC90 [2] of 210 µM and a Bioreduction [3] of 0%. For the same compound, the Selectivity [4] was 1.3, the Bioreduction [5] was 0.46% and the E [6] was 2.03 -V. For the same compound, the Bioreduction [7] was 2.02% and the IC90 [8] was 161 µM.
With [O-][S+](c1ccccc1)c1ccc(N(CCCl)CCCl)cc1 (configuration not stated) the IC90 [2] was 2010 µM, the Selectivity [4] was 11 and the IC90 [8] was 189 µM.
Work on Cl.O=S(=O)(c1ccc(Nc2c3ccccc3nc3ccccc23)cc1)c1ccc(N(CCCl)CCCl)cc1 yielded a Cytotoxicity [9] of 0.09 and a pIC50 [10] of 4.65.
Nc1ccc(Sc2ccc(N(CCCl)CCCl)cc2)cc1 gave a Cytotoxicity [9] of 1 and a pIC50 [10] of 5.60.
Nc1ccc([S+]([O-])c2ccc(N(CCCl)CCCl)cc2)cc1 (configuration not stated) gave a Bioreduction [11] of 0%, an IC90 [12] of 185 µM and a Bioreduction [13] of 0%. For the same compound, the IC90 [14] was 2800 µM, the Bioreduction [15] was 12.92% and the Bioreduction [16] was 0%. For the same compound, the Bioreduction [17] was 4.5%, the Bioreduction [18] was 8.5% and the Cytotoxicity [9] was 0.08. It also gave a Bioreduction [19] of 0%, a Bioreduction [20] of 0% and a Bioreduction [21] of 42.1%. The Bioreduction [22] was 0%, the Bioreduction [23] was 1.6% and the Bioreduction [24] was 0%. The Bioreduction [25] was 5%, the pIC50 [10] was 4.52 and the Bioreduction [26] was 0.37%. For the same compound, the Selectivity [4] was 15, the E [6] was 2.55 -V and the Bioreduction [27] was 4.42%. The Bioreduction [28] was 0 nmol/mg, the Bioreduction [29] was 1.05% and the Bioreduction [30] was 9%. For the same compound, the Bioreduction [31] was 1.75%, the Bioreduction [32] was 1.14% and the Bioreduction [33] was 0%. The Bioreduction [34] was 16% and the Bioreduction [35] was 9.75%.
With [O-][s+]1c2ccc(N(CCCl)CCCl)cc2c2cc(N(CCCl)CCCl)ccc21 the Bioreduction [11] was 0.6%, the IC90 [2] was 4670 µM and the Bioreduction [25] was 0.6%. For the same compound, the Bioreduction [3] was 0%, the Selectivity [4] was 3 and the E [6] was 1.96 -V. It also gave a Bioreduction [7] of 0.33% and an IC90 [8] of 1520 µM.
Work on O=[N+]([O-])c1ccc(Sc2ccc(N(CCCl)CCCl)cc2)cc1 yielded a Cytotoxicity [9] of 1 and a pIC50 [10] of 5.65.
Cl.ClCCN(CCCl)c1ccc(Sc2ccc(Nc3c4ccccc4nc4ccccc34)cc2)cc1 gave a Cytotoxicity [9] of 1 and a pIC50 [10] of 5.71.
Work on [O-][S+](c1ccc(N(CCCl)CCCl)cc1)c1ccc(N(CCCl)CCCl)cc1 yielded a Bioreduction [36] of 0%, an IC90 [2] of 3090 µM and a Bioreduction [37] of 0%. For the same compound, the Bioreduction [3] was 0%, the Bioreduction [38] was 0% and the Selectivity [4] was 17. The Bioreduction [5] was 0%, the E [6] was 2.63 -V and the Bioreduction [39] was 0%. It also gave a Bioreduction [40] of 0% and an IC90 [8] of 184 µM.
